Laboratory results published in ChEMBL document CHEMBL1133803, “Design and synthesis of irreversible depsipeptidyl human rhinovirus 3C protease inhibitors” (Bioorg Med Chem Lett, 2001).

Tests used:
Human rhinovirus sp. = test: Enzyme inhibition against Human Rhinovirus 3C protease was determined; type: functional
HeLa [1] = test: Cytotoxicity against uninfected H1HeLa cells; type: functional; settings: Homo sapiens
HeLa [2] = test: Anti viral activity against human rhinovirus (HRV) in H1HeLa cells; type: functional, cell-based
[3] = Metabolism after 30 min of incubation with human liver microsomes in the presence of cofactor […] (2.0 mM) at a concentration of 25 uM; type: ADME; settings: read-out: Metabolism
[4] = Metabolism after 30 min of incubation with human liver microsomes in the absence of cofactor […] (2.0 mM) at a concentration of 25 uM; type: ADME; settings: read-out: Metabolism
Summary of the method: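 Compound incubated for 30 min with human liver microsomes (1.0 mg/mL), with or without NADPH. An aliquot was precipitated with acetonitrile, then analysed by reverse-phase HPLC at rt using a gradient of CH3CN/CH3OH/0.01% TFA (pH 3.5 adjusted with NEt3), from 5:20:75 to 60:20:20 over 20 min, held 10 min, 1.0 mL/min. Result expressed as % metabolism.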

CCOC(=O)/C=C/[C@H](CCC(N)=O)NC(=O)[C@@H](CC(=O)[C@@H](NC(=O)c1cc(C)on1)C(C)C)Cc1ccc(F)cc1
K obs / 1 (Human rhinovirus sp.): 240000 M⁻¹ s⁻¹
CC50 (HeLa [1]): > 100000 nM
EC50 (HeLa [2]): 100 nM

CCOC(=O)/C=C/[C@H](CCC(N)=O)NC(=O)[C@H](Cc1ccc(F)cc1)NC(=O)[C@@H](NC(=O)SC1CCCC1)C(C)C
K obs / 1 (Human rhinovirus sp.): 59900 M⁻¹ s⁻¹
CC50 (HeLa [1]): > 100000 nM
EC50 (HeLa [2]): 190 nM

CCOC(=O)/C=C/[C@H](C[C@@H]1CCNC1=O)NC(=O)[C@H](Cc1ccc(F)cc1)NC(=O)[C@@H](NC(=O)c1cc(C)on1)C(C)C
K obs / 1 (Human rhinovirus sp.): 1500000 M⁻¹ s⁻¹
CC50 (HeLa [1]): > 100000 nM
metabolised at 0.5 h, 25 µM [3]: 22%
metabolised at 0.5 h, 25 µM [4]: 7%
EC50 (HeLa [2]): 10 nM

CCOC(=O)/C=C/[C@H](C[C@@H]1CCNC1=O)NC(=O)[C@H](Cc1ccc(F)cc1)OC(=O)[C@@H](NC(=O)c1cc(C)on1)C(C)C
K obs / 1 (Human rhinovirus sp.): 270000 M⁻¹ s⁻¹
CC50 (HeLa [1]): > 100000 nM
metabolised at 0.5 h, 25 µM [3]: 67%
metabolised at 0.5 h, 25 µM [4]: 44%
EC50 (HeLa [2]): 7 nM

CCOC(=O)/C=C/[C@H](CCC(N)=O)NC(=O)[C@H](Cc1ccc(F)cc1)NC(=O)[C@@H](NC(=O)c1cc(C)on1)C(C)C
K obs / 1 (Human rhinovirus sp.): 248000 M⁻¹ s⁻¹
CC50 (HeLa [1]): > 100000 nM
EC50 (HeLa [2]): 420 nM

CCOC(=O)/C=C/[C@H](CCC(N)=O)NC(=O)[C@@H](CC(=O)[C@@H](NC(=O)SC1CCCC1)C(C)C)Cc1ccc(F)cc1
K obs / 1 (Human rhinovirus sp.): 293000 M⁻¹ s⁻¹
CC50 (HeLa [1]): > 100000 nM
EC50 (HeLa [2]): 20 nM

CCOC(=O)/C=C/[C@H](CCC(N)=O)NC(=O)[C@H](Cc1ccc(F)cc1)OC(=O)[C@@H](NC(=O)SC1CCCC1)C(C)C
K obs / 1 (Human rhinovirus sp.): 99800 M⁻¹ s⁻¹
CC50 (HeLa [1]): > 10000 nM
EC50 (HeLa [2]): 1000 nM

CCOC(=O)/C=C/[C@H](CCC(N)=O)NC(=O)[C@H](Cc1ccc(F)cc1)OC(=O)[C@@H](NC(=O)c1cc(C)on1)C(C)C
K obs / 1 (Human rhinovirus sp.): 68400 M⁻¹ s⁻¹
CC50 (HeLa [1]): > 10000 nM
EC50 (HeLa [2]): 100 nM

CCOC(=O)/C=C/[C@H](C[C@@H]1CCNC1=O)NC(=O)[C@@H](CC(=O)[C@@H](NC(=O)c1cc(C)on1)C(C)C)Cc1ccc(F)cc1 [RUPINTRIVIR]
K obs / 1 (Human rhinovirus sp.): 1090000 M⁻¹ s⁻¹
CC50 (HeLa [1]): > 100000 nM
metabolised at 0.5 h, 25 µM [3]: 50%
metabolised at 0.5 h, 25 µM [4]: 27%
EC50 (HeLa [2]): 5 nM
